# In publication PMC10746523 (iScience, 2023):
# Where two headings read alike, the source gives them in different places.
# What was measured:
# [1] = Competitive oxidation assay with the ketone 1; details: ketone 1 (600 μM) alone treated with ONOO− (600 μM), Tris pH 7.5
# Outline: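 Ketone-competition variant of the microplate assay in 50 mM Tris pH 7.5: ketone competitor (600 μM) with ONOO⁻ (600 μM), alone or added after the probe (1 μM) had been pre-mixed 5 min with ONOO⁻ (600 μM). Probe plus ONOO⁻ without competitor was run in parallel. Fluorescence (ex/em 405/475 nm) was followed over time.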
# [2] = cited from earlier work
# [3] = Determination of pKa by UV-Vis absorbance; assay type: physicochemical; details: MES and Tris buffers of different pH, pH 5.2
# [4] = pH dependence of fluorescence intensity; assay type: physicochemical; details: 405/475 nm; 1 µM
# [5] = Photophysical characterization and relative fluorescence quantum yield; assay type: physicochemical; details: for Quantum Yield (relative fluorescence quantum yield, ΦFrel): ethanol, standard coumarin 343, 405/475 nm
# Outline: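 Relative quantum yield in ethanol: absorbance at 405 nm and fluorescence at ex/em 405/475 nm were measured for samples and for the coumarin 343 reference (Q_r 0.63 in ethanol). The refractive-index ratio was taken as 1.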
# [6] = Solubility, stated in words; assay type: physicochemical; details: aqueous media and buffers
# [7] = Selectivity against RONS, microplate F/F0; details: for F/F0: probe 1 μM
# Outline: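 Probe (1 μM final, from a 100 μM DMSO stock) was mixed with each RONS (estimated 600 μM) in 50 mM Tris pH 7.5 containing 600 μM EDTA. HO· was generated in situ from Fe(ClO₄)₂ plus H₂O₂ (36 mM), and ¹O₂ from NaOCl plus H₂O₂. Plate fluorescence (405/475 nm) was read at 1 and 60 min; F/F₀ = 60-min reading over t₀.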
# [8] = Microplate time- and pH-dependent fluorescence response to ONOO−; details: probe 1 μM, ONOO− 600 μM
# Outline: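 Water-soluble probe (1 μM) was treated with ONOO⁻ (600 μM) in 50 mM MES (pH 5.8) or 50 mM Tris (pH 6.8, 7.8, 8.8). Fluorescence (ex/em 405/475 nm) was read on a microplate reader over time and expressed relative to untreated samples at t = 0 min.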
# PCLS = test: Confocal imaging of PCLS exposed to nitrogen mustard; assay type: cell-based, mice; details: 75 μM TEG-TC-ONOO–, compared to 75 μM LNPs with ∼4 μM DPPC-TC-ONOO–
# [9] = in ethanol, cited from earlier work
smiles,measurement,setting,value
"O=C(CCc1ccc(O)cc1)C(F)(F)F [Compound 1, 1,1,1-trifluoro-4-(4-hydroxyphenyl)butan-2-one]",fluorescence generation,[1],no fluorescence
"O=NOO [ONOOH, peroxynitrous acid]",chemical half-life,[2],0.63 s
same,pKa,[2],6.8
same,biological half-life,"[2]; estimated, depends on concentration of biological targets",10–20 ms
"O=c1oc2cc(O)ccc2cc1-n1cc(COCCOCCOCCO)nn1 [TEG-TC, 7-hydroxy-3-(4-((2-(2-(2-hydroxyethoxy)ethoxy)ethoxy)methyl)-1H-1,2,3-triazol-1-yl)-2H-chromen-2-one]",pKa,[3],7.1 ± 0.1
same,fluorescence signal intensity at pH 7.5–8.8 relative to pH 5.8,[4],18- to 20 fold
same,Brightness,[5],10305
same,Extinction Coefficient,[5],15613 M⁻¹ cm⁻¹
same,Max Em,[5],471.4 nm
same,Max Ex,[5],397.0 nm
same,Relative brightness,[5],41.1
same,"Quantum Yield (relative fluorescence quantum yield, ΦFrel)",[5],0.66
"O=C(Oc1ccc(CCC(=O)C(F)(F)F)cc1)Oc1ccc2cc(-n3cc(COCCOCCOCCO)nn3)c(=O)oc2c1 [TEG-TC-ONOO^–, 3-(4-((2-(2-(2-hydroxyethoxy)ethoxy)ethoxy)methyl)-1H-1,2,3-triazol-1-yl)-2-oxo-2H-chromen-7-yl (4-(4,4,4-trifluoro-3-oxobutyl)phenyl) carbonate]",solubility,[6],highly soluble
same,relative fluorescence enhancement for ONOO− compared to the other RONS,[7],~36 fold
same,fluorescence intensity stronger than background,"[7]; H2O2 600 μM, 60 min",16%
same,F/F0,"[7]; H2O2 600 μM, 60 min",1.16
same,increase in fluorescence,"[7]; ONOO− 600 μM, 60 min",~570%
same,F/F0,"[7]; ONOO− 600 μM, 60 min",6.69
same,increase in fluorescence,"[7]; absence of a redox species, 60 min",13%
same,F/F0,"[7]; absence of a redox species, 60 min, Tris pH 7.5",1.13
same,change in fluorescence,"[7]; species other than ONOO−, 600 μM, 60 min",only negligible levels of change in fluorescence
same,F/F0,"[7]; ·NO 600 μM, 60 min",1.03
same,fluorescence generation,[8]; pH 5.8 and 6.8,little or no fluorescence generation
same,fluorescence relative to untreated sample (t = 0 min),"[8]; pH 7.8, until 30 min",up to 6.5 times
same,fluorescence relative to untreated sample (t = 0 min),"[8]; pH 8.8, until 30 min",≤ 8 times
same,signal within PCLS exposed to NM (405 nm excitation),PCLS,considerably weak signals
same,Brightness,[5],358
same,Extinction Coefficient,[5],4475 M⁻¹ cm⁻¹
same,Max Em,[5],472.0 nm
same,Max Ex,[5],400.0 nm
same,Relative brightness,[5],1.4
same,"Quantum Yield (relative fluorescence quantum yield, ΦFrel)",[5],0.08
O=C(O)c1cc2cc3c4c(c2oc1=O)CCCN4CCC3 [coumarin 343],absolute fluorescence quantum yield (ΦF),[9],0.63
same,quantum yield of reference standard (Qr),[9]; ref Sigma Aldrich,0.63
